# ARFGAP1 inhibitor: inhibitors of rat ARFGAP1 GAP activity, primary screen, biochemical, fluorescence polarization, GDP tracer; Arfgap1-stimulated ARF1 GTP hydrolysis, GDP FP detection; inhibition, % at 16.5 µM; actives 0.26% (n = 360,000);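 active = inhibition above a per-plate limit, mean inhibition of low control wells plus 3 SD, cut at about 25% in these data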;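 also: 0% = DMSO wells with enzyme and 100% = wells lacking Arfgap1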
# Target sequence (Q62848 1-136 limits assumed): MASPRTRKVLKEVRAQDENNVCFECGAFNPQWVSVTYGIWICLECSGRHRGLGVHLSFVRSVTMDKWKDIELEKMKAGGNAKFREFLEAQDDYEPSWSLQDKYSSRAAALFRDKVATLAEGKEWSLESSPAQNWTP
#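 System: truncated rat Arfgap1 GAP domain / Benchmarks: high control wells lacking Arfgap1, low control full reaction with DMSO / Times: compound-enzyme preincubation 20 min, reaction 120 min, detection 60 min, 25 °C / Repeats: one replicate per compound / Also added: human ARF1(Δ1-17)-GTP substrate / Measured by: Tracer-displacement fluorescence polarization with EDTA stop, 620/688 nm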
# IMP-1 inh: IMP-1 metallo-beta-lactamase inhibitors, primary screen, biochemical, epi-absorbance readout, Pseudomonas aeruginosa enzyme | metallo-beta-lactamase IMP-1 (Pseudomonas aeruginosa) | purified IMP-1, nitrocefin hydrolysis, epi-absorbance fluorescence | inhibition, % at 5.6 µM | actives 0.45% (n = 290,000) | AID 1556, 2009;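 active = inhibition above the mean plus 3 SD of all compounds in the same screening run, cut at about 4.5% in these data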;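 also: 0% = IMP-1 with DMSO and 100% = DMSO wells lacking enzyme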
#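 System: Purified recombinant IMP-1 metallo-beta-lactamase enzyme | Measured by: Fluorescence quenching readout, ex 480/em 530 nm | Replication: Singlicate | Incubation: 15 min preincubation plus 25 min reaction at 25 °C | Evaluation: Percent inhibition from optical density relative to buffer-blank wells | Benchmarks: DMSO with and without IMP-1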
# Calb FLC: C. albicans growth inhibition with fluconazole, primary screen, CaCi-2 strain, Alamar Blue fluorescence; growth inhibition, % (no concentration beside the values); C. albicans CaCi-2 + fluconazole, 48 h; actives 0.57% (n = 300,000); AID 1979, 2009;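 active = growth inhibition above about 58% in most replicates, limit read from the data, passing the limit was not always enough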;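 also: all wells also contain fluconazole at 8 µg/ml as a sub-toxic cotreatment; 0% = median of DMSO wells and 100% = median of geldanamycin control wells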
# ASAP1 inh: inhibitors of human ASAP1 ArfGAP activity, primary screen, biochemical, fluorescence polarization; Arf-GAP with SH3 domain, ANK repeat and PH domain-containing protein 1 (Homo sapiens), …; ASAP1-stimulated ARF1 GTP hydrolysis, GDP FP detection; inhibition, % at 16.5 µM; actives 0.19% (n = 360,000); AID 624377, 2012; in the data active = inhibition above about 25%;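 also: 0% = vehicle with enzyme and substrate and 100% = no enzyme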
# VIM-2 inh: VIM-2 metallo-beta-lactamase inhibitors, primary screen, biochemical, epi-absorbance readout, Pseudomonas aeruginosa enzyme | purified VIM-2, nitrocefin hydrolysis, epi-absorbance fluorescence | inhibition, % at 5.6 µM | actives 0.89% (n = 290,000);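 active = inhibition above the mean of all tested compounds plus 3 SD, cutoff set per screening run, cut at about 7.5% in these data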;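 also: red hydrolysis product quenches plate fluorescence so inhibitors raise well fluorescence; 0% = enzyme with DMSO and 100% = DMSO without enzyme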
# PHOSPHO1 inh: PubChem AID 1565. inhibition, % at 13.3 µM. recombinant PHOSPHO1, absorbance phosphatase assay. actives 1.1% (n = 290,000). Phosphoethanolamine/phosphocholine phosphatase (Homo sapiens), Q8TCT1; in the data active = inhibition above about 60%
# Target sequence (Q8TCT1 whole entry, looked up): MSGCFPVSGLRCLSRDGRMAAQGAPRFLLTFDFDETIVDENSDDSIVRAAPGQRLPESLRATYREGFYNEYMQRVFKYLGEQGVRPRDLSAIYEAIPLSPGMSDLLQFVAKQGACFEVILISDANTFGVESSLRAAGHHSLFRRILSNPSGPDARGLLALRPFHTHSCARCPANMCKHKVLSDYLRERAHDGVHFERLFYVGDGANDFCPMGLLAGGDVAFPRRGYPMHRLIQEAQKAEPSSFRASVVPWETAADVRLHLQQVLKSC
# An asterisk follows results filed as active; / = no result shown. Most compounds without a hit are left out; they make up all but 2.6% or so of the library.
SMILES,ARFGAP1 inhibitor,IMP-1 inh,Calb FLC,ASAP1 inh,VIM-2 inh,PHOSPHO1 inh
Nn1c(COc2cccc(Br)c2)nnc1SCC(=O)N1CCc2ccccc2C1,5,-4,3,10,-3,82*
COC(=O)c1cccc(CN2C(=O)C(C)Oc3ccc(C)cc32)c1 (stereo unspecified),3,/,/,8,/,/
CCOC(=O)CSc1nc2ccc(N)cc2s1,1,-3,-15,1,-1,83*
CCOC(=O)C1(C)/C(=N/Nc2ccc(Cl)cc2)C(=O)C(=O)N1c1ccccc1 (stereo unspecified),8,-1,-4,-7,3,103*
CC(=O)c1c(C)oc2ccc(NS(=O)(=O)c3ccc(O)c(C(=O)O)c3)cc12,-12,-5,-1,-3,1,4
CCCN(CCC)c1cc(=O)nc2ccccn12,-4,/,/,-2,/,/
Cn1c(C2CCCN2C(=O)OC(C)(C)C)n[nH]c1=S (stereo unspecified),8,-3,5,-8,-2,97*
O=C(C(=O)N1CCC(CNS(=O)(=O)c2cccc3ccccc23)CC1)c1cccs1,1,/,/,-7,/,/
O=C(NC(=S)NNC(=O)c1ccccc1[N+](=O)[O-])c1ccccc1,-2,-8,-3,-14,-6,3
O=C1c2ccccc2C(=O)N1CCSc1n[nH]c(=S)s1,-7,-4,8,-2,-1,99*
CCOC(=O)c1c(N)sc(=S)c2c1CCC2,0,12*,17,2,2,60*
CC1(C)CC(=O)C(N=Nc2cc(Cl)c(Cl)c(Cl)c2)=C(O)C1,2,-1,6,0,-3,3
CCCCn1c(=O)[nH]c(=O)c2c1nc(-c1ccc3ccccc3c1)n2CC,18,-3,0,-3,-3,24
O=S(=O)(c1ccccc1)N1CCN(CCO)CC1,0,-1,3,-2,-1,14
COc1ccc2[nH]c(C(=O)N/N=C/c3ccccc3OC)cc2c1,12,0,3,14,0,36
CNc1ccc(Br)cc(C(=O)/C=C/c2ccc(Cl)cc2Cl)c1=O,-3,-1,22,0,-1,4
Cc1ccccc1NC(=S)NCc1ccc2c(c1)cc(C)n2C,3,43*,-10,-9,-5,-11
Cc1ccc(Cn2cc(CN(C)C3CN(Cc4cn(Cc5ccc(C)cc5)nn4)S(=O)(=O)C3)nn2)cc1 (stereo unspecified),4,/,/,-1,/,/
CC1CC2(C)Oc3ccccc3C3OCC1(CO)C(C)C32 (stereo unspecified),-1,-3,-1,13,-2,-3
Cc1ccc2occ(/C=N/NC(=O)c3ccc(O)cc3)c(=O)c2c1,8,4,10,-3,-7,16
CCC(c1nc2ccccc2[nH]1)n1c(-c2ccc3cc[nH]c3c2)nc2ccccc21 (stereo unspecified),-3,/,/,6,/,/
COC(=O)c1cc(OC)c(OC)cc1NC(=O)CCN1C(=O)C2CCCCC2C1=O (stereo unspecified),9,/,/,0,/,/
CC(=O)Nc1ccc(C(=O)CSc2nnc(-c3ccc(O)cc3)n2CC2CCCO2)cc1 (stereo unspecified),3,-5,9,-12,-1,65*
Cn1c(SCC(=O)O)nc2ccccc2c1=O,1,0,-9,0,11*,-8
COc1ccc(S(=O)(=O)n2nc(-c3cc(OC)c(OC)c(OC)c3)cc2N)cc1OC,-5,-3,/,6,-2,-2
O=C(Nc1scc(-c2ccccc2)c1C(=O)O)c1ccco1,-8,4.8*,-1,12,-2,11
COc1ccc(OC)c(-c2oc3ccccc3c(=O)c2O)c1,-3,-1,-5,-5,2,-1
Cc1nc(NC(C)c2ccccc2)sc1C(=O)Nc1ccccc1 (stereo unspecified),-15,-1,-11,12,-1,61*

# Source: PubChem BioAssay
